Tests used:
[1] = Selectivity index, ratio of IC50 for inhibition of human full length PI3K p110gamma to IC50 for inhibition of human full length PI3K p110delta/p85alpha
Rattus norvegicus [2] = test: Antiarthritic activity in Lewis rat model of Freund's incomplete adjuvant-induced arthritis assessed as reduction in ankle swelling at 1 mg/kg, po bid administered for 7 days at 12 hrs interval starting from day 10 to day 16 post-immunization by caliper method relative to control; assay type: functional; set-up: scale not given: the % may be the effect or the level left; details: time 7 day
In short: (§1)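 Established collagen-induced arthritis in female Lewis rats; oral dosing twice daily for 7 days from day 10 after second immunization. Right and left ankle diameters measured by caliper daily, days 9–18; ankle diameter AUC over days 11–18 compared with arthritic vehicle group (ANOVA, p < 0.05). n = 8/treatment group.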

[3] = AUC infinity in Lewis rat at 1 to 5 mg/kg, po administered as single dose; assay type: ADME, organism-based; details: in vivo, dose 1-5 mg/kg
In short: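 Female Lewis rats given a single oral dose of 1 or 5 mg/kg; plasma concentration–time profiles determined; mean ± SD, n = 3.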

[4] = Clearance in rhesus monkey at 1 mg/kg, iv measured over 24 hrs by LC/MS/MS analysis; assay type: ADME, organism-based, Macaca mulatta; details: in vivo
In short: (§2)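 Intravenous 1 mg/kg and oral 5 mg/kg doses. Vehicle: 5% ethanol/55% PEG 400/40% water for rats and dogs; 5% ethanol/22% PEG 400/73% water for cynomolgus; 5% ethanol/25% PEG 400/70% water for rhesus. Half-life and MRT from iv; mean ± SD, n = 3 per route.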

[5] = Oral bioavailability in rat at 5 mg/kg; assay type: ADME, organism-based; details: in vivo
[6] = Clearance in Sprague-Dawley rat at 1 mg/kg, iv measured over 24 hrs by LC/MS/MS analysis; assay type: ADME, organism-based; details: in vivo; in short: as §2
Rattus norvegicus [7] = test: (§3) Antiarthritic activity in Lewis rat model of Freund's incomplete adjuvant-induced arthritis assessed as reduction in ankle swelling at 0.3 mg/kg, po bid administered for 7 days at 12 hrs interval starting from day 10 to day 16 post-immunization by caliper method relative to control; assay type: functional; set-up: scale not given: the % may be the effect or the level left; details: time 7 day; in short: as §1
[8] = In vivo inhibition of PI3Kdelta in Lewis rat model of Freund's incomplete adjuvant-induced arthritis at 3 mg/kg, po bid administered for 7 days at 12 hrs interval starting from day 10 to day 16 post-immunization relative to control; assay type: functional; details: 168 h, time 7 day
In short: (§4)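 CIA Lewis rats dosed orally twice daily for 7 days at 0.3, 1 or 3 mg/kg; blood/plasma drug levels taken on day 7, 12 h after final dose, and related to PI3Kδ inhibition at trough.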

[9] = target: T1, Phosphatidylinositol 4,5-bisphosphate 3-kinase catalytic subunit gamma isoform (Homo sapiens, UniProt P48736); test: Inhibition of human full length PI3K p110gamma using […] as substrate measured after 30 mins by TR-FRET assay
Rattus norvegicus [10] = test: as §3, with “inhibition of […] bone formation” for “reduction in ankle swelling”, “0.3 to 3” for “0.3”, “microscopic analysis” for “caliper method”; assay type: functional; set-up: scale not given: the % may be the effect or the level left; details: dose 0.3-3 mg/kg, time 7 day
In short: (§5)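 Female Lewis rats with established collagen-induced arthritis dosed orally twice daily for 7 days at 0.3, 1 and 3 mg/kg, starting day 10 after second collagen immunization. Joint histopathology scored for pannus formation, cartilage damage, bone resorption and periosteal bone formation; ED50 derived. n = 8/treatment group, n = 4 normal controls.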

[11] = Terminal half life in Sprague-Dawley rat at 1 mg/kg, iv measured over 24 hrs by LC/MS/MS analysis; assay type: ADME, organism-based; details: in vivo, read-out: beta t1/2 (converted)
In short: (§6)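 Single intravenous dose of 1 mg/kg. Vehicles: rats and dogs 5% ethanol/55% PEG 400/40% water; cynomolgus monkeys 5% ethanol/22% PEG 400/73% water; rhesus monkeys 5% ethanol/25% PEG 400/70% water. Plasma concentration–time data gave Vss and iv half-life. Reported as mean ± SD, n = 3.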

[12] = Terminal half life in Beagle dog at 1 mg/kg, iv measured over 24 hrs by LC/MS/MS analysis; assay type: ADME, organism-based, Canis lupus familiaris; details: in vivo, read-out: beta t1/2 (converted); in short: as §6
Rattus norvegicus [13] = test: Antiarthritic activity in Lewis rat model of Freund's incomplete adjuvant-induced arthritis assessed as inhibition of cartilage damage at 0.3 to 3 mg/kg, po bid administered for 7 days at 12 hrs interval starting from day 10 to day 16 post-immunization by microscopic analysis relative to control; assay type: functional; set-up: scale not given: the % may be the effect or the level left; details: dose 0.3-3 mg/kg, time 7 day; in short: as §5
[14] = Clearance in Beagle dog at 1 mg/kg, iv measured over 24 hrs by LC/MS/MS analysis; assay type: ADME, organism-based, Canis lupus familiaris; details: in vivo; in short: as §2
[15] = Volume of distribution at steady state in rat at 1 mg/kg, iv; assay type: ADME, organism-based; details: in vivo, read-out: Vdss
In short: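 Rats and dog received 1 mg/kg intravenously, formulated in 12% w/v Captisol in water. Volume of distribution was taken at steady state from the iv plasma profile. Three animals per dosing route.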

[16] = In vivo inhibition of PI3Kdelta in Lewis rat model of Freund's incomplete adjuvant-induced arthritis at 1 mg/kg, po bid administered for 7 days at 12 hrs interval starting from day 10 to day 16 post-immunization relative to control; assay type: functional; details: 168 h, time 7 day; in short: as §4
[17] = target: Phosphatidylinositol 4,5-bisphosphate 3-kinase catalytic subunit alpha isoform (Mus musculus, UniProt P42337); test: Inhibition of PI3K p110alpha in mouse embryonic fibroblast cells assessed as reduction in PDGF-induced AKT phosphorylation at S473 residue preincubated for 2 hrs followed by PDGF stimulation and measured after 10 mins; set-up: species or system MEF
In short: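 MEFs grown overnight in DMEM/15% FBS, starved 2 h in 0.1% FBS, treated 2 h with compound at various concentrations, then stimulated with PDGF (10 ng/mL) 10 min at 37 °C. Lysates probed for total Akt and phospho-Akt S473 by capillary immunoassay; geometric mean, triplicate.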

Rattus norvegicus [18] = test: Antiarthritic activity in Lewis rat model of Freund's incomplete adjuvant-induced arthritis assessed as reduction in ankle swelling at 3 mg/kg, po bid administered for 7 days at 12 hrs interval starting from day 10 to day 16 post-immunization by caliper method relative to control; assay type: functional; set-up: scale not given: the % may be the effect or the level left; details: time 7 day; in short: as §1
Rattus norvegicus [19] = test: Antiarthritic activity in Lewis rat model of Freund's incomplete adjuvant-induced arthritis assessed as inhibition of pannus formation at 0.3 to 3 mg/kg, po bid administered for 7 days at 12 hrs interval starting from day 10 to day 16 post-immunization by microscopic analysis relative to control; assay type: functional; set-up: scale not given: the % may be the effect or the level left; details: dose 0.3-3 mg/kg, time 7 day; in short: as §5
[20] = target: T1, Phosphatidylinositol 4,5-bisphosphate 3-kinase catalytic subunit gamma isoform; test: Inhibition of PI3K p110gamma in human basophil assessed as reduction in fMLP-induced basophil activation by flow cytometry analysis; assay type: tissue-based
In short: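 Basophil activation via fMLP (p110γ) in 25% serum or in isolated WBCs in low serum, with increasing compound concentrations. Anti-CD63-FITC/anti-CCR3-PE staining; ≥150 (25% serum) or ≥75 (low serum) CCR3-high basophils gated; % CD63-positive normalized to 0.3% DMSO vehicle; concentration corrected for reagent dilution.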

Rattus norvegicus [21] = test: Antiarthritic activity in po dosed Lewis rat model of Freund's incomplete adjuvant-induced arthritis administered for 7 days at 12 hrs interval starting from day 10 to day 16 post-immunization by microscopic analysis; assay type: functional; details: 168 h, time 7 day; in short: as §5
[22] = target: PI3-kinase p110-alpha/p85-alpha (Homo sapiens, UniProt P42336); test: Inhibition of human full length PI3K p110alpha/p85alpha using […] as substrate measured after 30 mins by TR-FRET assay; assay type: protein-complex assay
[23] = Volume of distribution at steady state in rhesus monkey at 1 mg/kg, iv measured over 24 hrs by LC/MS/MS analysis; assay type: ADME, organism-based, Macaca mulatta; details: in vivo, read-out: Vdss; in short: as §6

T1 sequence (P48736 whole entry, canonical isoform): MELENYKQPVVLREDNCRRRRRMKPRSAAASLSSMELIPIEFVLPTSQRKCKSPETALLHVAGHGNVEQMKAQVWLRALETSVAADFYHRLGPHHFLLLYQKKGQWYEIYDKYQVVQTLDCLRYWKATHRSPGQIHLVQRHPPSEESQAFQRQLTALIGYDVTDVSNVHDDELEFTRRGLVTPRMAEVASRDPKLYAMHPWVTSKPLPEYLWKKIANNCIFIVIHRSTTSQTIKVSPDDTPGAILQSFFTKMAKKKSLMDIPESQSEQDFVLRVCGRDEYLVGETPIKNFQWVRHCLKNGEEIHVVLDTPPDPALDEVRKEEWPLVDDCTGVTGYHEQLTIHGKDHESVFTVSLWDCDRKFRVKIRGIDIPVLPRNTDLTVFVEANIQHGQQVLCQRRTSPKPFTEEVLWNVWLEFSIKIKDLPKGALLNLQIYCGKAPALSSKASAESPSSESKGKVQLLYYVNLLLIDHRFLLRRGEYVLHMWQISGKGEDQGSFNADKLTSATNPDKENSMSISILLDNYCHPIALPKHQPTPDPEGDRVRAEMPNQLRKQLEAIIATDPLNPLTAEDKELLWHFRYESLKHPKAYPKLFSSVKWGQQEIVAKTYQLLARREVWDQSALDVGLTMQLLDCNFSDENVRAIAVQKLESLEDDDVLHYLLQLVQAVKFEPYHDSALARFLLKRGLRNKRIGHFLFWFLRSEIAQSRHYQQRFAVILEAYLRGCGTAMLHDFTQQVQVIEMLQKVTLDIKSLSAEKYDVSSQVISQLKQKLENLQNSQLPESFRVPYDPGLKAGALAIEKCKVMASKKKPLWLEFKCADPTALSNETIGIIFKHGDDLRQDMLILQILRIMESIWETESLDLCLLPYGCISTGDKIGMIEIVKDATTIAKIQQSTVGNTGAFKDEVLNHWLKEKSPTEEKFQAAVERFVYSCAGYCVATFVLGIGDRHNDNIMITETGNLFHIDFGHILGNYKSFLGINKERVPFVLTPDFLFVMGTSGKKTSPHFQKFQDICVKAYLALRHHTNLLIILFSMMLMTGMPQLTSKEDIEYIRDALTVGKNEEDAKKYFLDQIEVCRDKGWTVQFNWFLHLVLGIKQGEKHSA
Sequence of PI3-kinase p110-alpha/p85-alpha (P27986 whole entry): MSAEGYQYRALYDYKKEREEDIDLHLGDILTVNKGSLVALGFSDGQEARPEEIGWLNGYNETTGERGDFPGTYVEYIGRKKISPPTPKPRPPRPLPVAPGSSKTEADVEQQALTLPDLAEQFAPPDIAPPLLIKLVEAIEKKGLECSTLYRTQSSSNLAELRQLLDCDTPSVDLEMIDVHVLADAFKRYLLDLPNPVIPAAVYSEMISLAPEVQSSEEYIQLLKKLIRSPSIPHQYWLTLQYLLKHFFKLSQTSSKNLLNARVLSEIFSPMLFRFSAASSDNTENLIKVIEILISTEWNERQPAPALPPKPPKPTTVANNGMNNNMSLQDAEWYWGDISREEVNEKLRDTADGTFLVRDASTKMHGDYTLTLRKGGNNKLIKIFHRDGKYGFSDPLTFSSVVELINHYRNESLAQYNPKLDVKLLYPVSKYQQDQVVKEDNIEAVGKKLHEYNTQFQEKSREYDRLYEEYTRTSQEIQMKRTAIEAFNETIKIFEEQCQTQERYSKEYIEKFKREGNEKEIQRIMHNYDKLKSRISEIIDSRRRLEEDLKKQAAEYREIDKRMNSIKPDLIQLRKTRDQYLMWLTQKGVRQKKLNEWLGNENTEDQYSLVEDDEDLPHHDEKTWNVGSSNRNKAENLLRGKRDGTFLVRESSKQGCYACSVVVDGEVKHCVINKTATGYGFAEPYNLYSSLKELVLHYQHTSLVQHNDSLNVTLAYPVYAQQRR
Sequence of PI3-kinase p110-alpha/p85-alpha (P42336 whole entry): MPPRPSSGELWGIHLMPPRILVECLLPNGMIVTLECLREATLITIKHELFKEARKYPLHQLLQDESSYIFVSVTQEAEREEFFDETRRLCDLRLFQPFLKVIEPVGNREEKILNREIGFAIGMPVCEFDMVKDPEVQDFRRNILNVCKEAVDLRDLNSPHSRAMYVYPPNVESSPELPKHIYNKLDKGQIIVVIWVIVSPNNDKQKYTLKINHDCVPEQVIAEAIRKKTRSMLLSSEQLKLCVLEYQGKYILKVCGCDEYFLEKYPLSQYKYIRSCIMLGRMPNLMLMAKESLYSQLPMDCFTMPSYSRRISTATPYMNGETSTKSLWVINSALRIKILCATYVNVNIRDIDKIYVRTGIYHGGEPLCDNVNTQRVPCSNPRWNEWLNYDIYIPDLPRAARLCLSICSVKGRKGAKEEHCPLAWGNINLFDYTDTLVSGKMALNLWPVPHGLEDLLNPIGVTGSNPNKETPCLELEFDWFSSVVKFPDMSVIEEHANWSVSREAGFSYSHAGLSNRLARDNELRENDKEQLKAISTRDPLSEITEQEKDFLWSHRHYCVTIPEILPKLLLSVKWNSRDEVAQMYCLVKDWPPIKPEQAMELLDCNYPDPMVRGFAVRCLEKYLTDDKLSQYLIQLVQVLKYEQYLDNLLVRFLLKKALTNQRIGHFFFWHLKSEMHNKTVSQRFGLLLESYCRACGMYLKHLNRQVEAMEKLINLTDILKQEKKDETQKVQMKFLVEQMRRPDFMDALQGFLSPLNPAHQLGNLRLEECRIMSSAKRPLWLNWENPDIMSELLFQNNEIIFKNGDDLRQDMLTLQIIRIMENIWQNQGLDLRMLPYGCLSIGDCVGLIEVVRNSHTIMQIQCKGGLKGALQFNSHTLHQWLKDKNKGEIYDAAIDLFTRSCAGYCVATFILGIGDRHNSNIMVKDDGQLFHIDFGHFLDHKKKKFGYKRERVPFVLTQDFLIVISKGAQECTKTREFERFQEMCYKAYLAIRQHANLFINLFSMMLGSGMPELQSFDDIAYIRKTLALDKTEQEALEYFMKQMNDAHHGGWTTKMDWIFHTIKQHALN
Sequence of Phosphatidylinositol 4,5-bisphosphate 3-kinase catalytic subunit alpha isoform (P42337 whole entry, canonical isoform): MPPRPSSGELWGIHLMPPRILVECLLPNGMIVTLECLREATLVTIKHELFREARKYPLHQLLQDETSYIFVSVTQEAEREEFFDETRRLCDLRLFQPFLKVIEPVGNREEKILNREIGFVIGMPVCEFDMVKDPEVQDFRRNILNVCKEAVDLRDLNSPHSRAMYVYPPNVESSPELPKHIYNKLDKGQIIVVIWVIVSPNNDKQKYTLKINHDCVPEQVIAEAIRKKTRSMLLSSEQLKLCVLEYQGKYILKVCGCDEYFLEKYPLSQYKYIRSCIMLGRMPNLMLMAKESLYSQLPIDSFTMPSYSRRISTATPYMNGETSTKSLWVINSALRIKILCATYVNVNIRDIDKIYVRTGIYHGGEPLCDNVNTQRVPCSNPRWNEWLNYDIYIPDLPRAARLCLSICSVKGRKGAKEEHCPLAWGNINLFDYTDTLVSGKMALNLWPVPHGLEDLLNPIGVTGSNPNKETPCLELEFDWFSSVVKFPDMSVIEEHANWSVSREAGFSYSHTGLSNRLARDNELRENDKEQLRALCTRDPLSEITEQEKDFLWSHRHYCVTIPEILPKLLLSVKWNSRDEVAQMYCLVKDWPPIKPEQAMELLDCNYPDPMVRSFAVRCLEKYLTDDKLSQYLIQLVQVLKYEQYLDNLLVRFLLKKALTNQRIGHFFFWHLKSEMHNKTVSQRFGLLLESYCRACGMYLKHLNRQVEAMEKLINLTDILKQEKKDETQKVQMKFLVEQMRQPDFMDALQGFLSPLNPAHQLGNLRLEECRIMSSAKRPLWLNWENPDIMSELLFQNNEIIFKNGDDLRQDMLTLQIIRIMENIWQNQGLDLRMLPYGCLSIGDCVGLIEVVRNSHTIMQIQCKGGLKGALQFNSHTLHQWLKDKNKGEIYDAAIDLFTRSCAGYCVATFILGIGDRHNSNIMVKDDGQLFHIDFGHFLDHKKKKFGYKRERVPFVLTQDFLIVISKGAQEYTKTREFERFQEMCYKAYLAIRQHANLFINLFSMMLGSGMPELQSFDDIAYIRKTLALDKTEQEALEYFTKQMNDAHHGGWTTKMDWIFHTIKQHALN

Ratio IC50 [1]: 190 | AUC(0-inf) [3]: 16 µM·h | clearance [4]: 11.7 mL/min/kg | bioavailability [5]: 57% | clearance [6]: 7.17 mL/min/kg | IC50 [9]: 190 nM | half-life [11]: 2.04 h | half-life [12]: 2.01 h | clearance [14]: 9 mL/min/kg | Vd [15]: 0.83 L/kg | EC50 [17]: 1170 nM | EC50 [20]: 404 nM | IC50 [22]: 750 nM | Vd [23]: 1.34 L/kg
Structure (SMILES): N#Cc1c(N)nc(N)nc1N[C@H](c1nc2c(F)ccc(Cl)c2c(=O)n1-c1cccnc1)C1CC1 [GS-9901]
Activity (Rattus norvegicus [2]): 67% | Activity (Rattus norvegicus [7]): 31% | inhibition in vivo at 3 mg/kg [8]: > 90% | Activity (Rattus norvegicus [10]): 48% | Activity (Rattus norvegicus [13]): 50% | inhibition in vivo at 1 mg/kg [16]: 80% | Activity (Rattus norvegicus [18]): 65% | Activity (Rattus norvegicus [19]): 58% | ED50 (Rattus norvegicus [21]): 0.6 mg/kg
